ChEMBL document CHEMBL2424551, “Synthesis, in vitro evaluation and molecular modelling of naphthalimide analogue as anticancer agents” (2013)
Calls of active or inactive are those of the source. The rule behind the calls is not given here.

Test system: DNA
Assay: Binding affinity to calf thymus DNA assessed as DNA intercalation at 50 uM by fluorescence spectrophotometry
Format: nucleic-acid assay
Conditions: Bos taurus
Procedure, shortened: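 Fluorescence titration: increasing ct-DNA added to compound in phosphate buffer (pH 7.0); decrease in emission band at 500 nm monitored; binding constant derived from titration data by Benesi–Hildebrand method.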

Activity: Active
SMILES: CN(C)CCN1C(=O)c2cccc3cc(N)cc(c23)C1=O
